From PubChem BioAssay
G6PDH CS = counter-screen for G6PDH assay hits: L. mesenteroides G6PDH inhibition; Purified L. mesenteroides G6PDH, diaphorase/resazurin coupled fluorescence, 45 min; AID 1020; inhibition, % at 5 µM; 200,000 tested, 0.12% active; in the data active = inhibition above about 50%
Redox H2O2 prof = compounds producing H2O2 with reducing agent – biochemical, NIH compound library profiling, artefact control for MLSCN library redox annotation, primary screen; activation, % at 10 µM; DTT-dependent redox cycling H2O2, phenol red/HRP absorbance; 100% = 100 µM peroxide control, 0% = buffer; AID 878; 200,000 tested, 0.03% active;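 active = activation of at least 50% relative to the plate's high and low controls in the primary single-dose screen; inactive = activation below 50%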;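 also: compound incubated with DTT at 0.8 mM final as the reducing agent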
p97 inhibitor = inhibitors of human p97 ATPase. recombinant p97 ATPase, Kinase-Glo ATP luminescence, 3 h. inhibition, % at 8 µM. 220,000 tested, 0.42% active. AID 1481; in the data active = inhibition above about 15%
Target sequence (P55072 whole entry, looked up): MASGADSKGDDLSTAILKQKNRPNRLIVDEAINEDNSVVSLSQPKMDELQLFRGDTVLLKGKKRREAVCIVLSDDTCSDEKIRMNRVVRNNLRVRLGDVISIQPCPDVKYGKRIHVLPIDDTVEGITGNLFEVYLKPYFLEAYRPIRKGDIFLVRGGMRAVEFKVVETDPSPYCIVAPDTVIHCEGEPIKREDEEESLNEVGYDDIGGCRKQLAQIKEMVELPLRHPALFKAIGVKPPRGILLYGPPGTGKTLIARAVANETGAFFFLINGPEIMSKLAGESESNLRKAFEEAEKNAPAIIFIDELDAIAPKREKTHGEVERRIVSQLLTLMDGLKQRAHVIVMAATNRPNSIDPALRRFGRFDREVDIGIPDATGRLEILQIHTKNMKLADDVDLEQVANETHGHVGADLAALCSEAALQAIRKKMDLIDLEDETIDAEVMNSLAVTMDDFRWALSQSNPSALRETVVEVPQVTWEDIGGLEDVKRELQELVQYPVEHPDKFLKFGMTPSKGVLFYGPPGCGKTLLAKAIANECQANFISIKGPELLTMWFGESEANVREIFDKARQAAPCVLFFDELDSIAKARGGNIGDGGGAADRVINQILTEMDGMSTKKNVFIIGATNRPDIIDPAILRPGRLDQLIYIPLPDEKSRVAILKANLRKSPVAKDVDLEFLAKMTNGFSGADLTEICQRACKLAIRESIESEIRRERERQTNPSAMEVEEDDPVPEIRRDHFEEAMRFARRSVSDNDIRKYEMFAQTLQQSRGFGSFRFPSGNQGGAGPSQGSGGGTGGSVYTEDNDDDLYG
TNAP act hiacc = increases human TNAP activity under high phosphate acceptor concentration | P05186 | AID 1136 | activation factor at 20 µM | purified TNAP, CDP-star luminescence, 1 M DEA, 30 min; hits give high values; 0 = EDTA background, 1 = DMSO-only activity | 200,000 tested, under 10 active;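 active = activation factor at least 2 at 20 µM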
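Control set: EDTA negative control, DMSO positive control / Assay system: human TNAP / Quantity: TNAP 1/800 final / Evaluation: TNAP activation factor scaled between EDTA and DMSO control wells / Measured by: luminescent substrate turnover signal / Compound dosing: one dose, 20 µM / Times: 30 min enzyme reaction at room temperature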
TNAP inh no acc = inhibitors of human TNAP without phosphate acceptor; P05186; purified TNAP, CDP-star luminescence, 30 min; inhibition, % at 20 µM; 200,000 tested, 0.26% active; AID 1012;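 active = tissue-nonspecific alkaline phosphatase inhibition above about 50% at 20 µM in the single-dose screen, limit read from the data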
TNAP inh hiacc = inhibitors of human TNAP at high phosphate acceptor concentration; P05186; purified TNAP, CDP-star luminescence, 1 M DEA; inhibition, % at 20 µM; 200,000 tested, 0.03% active; AID 1135;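 active = over 50% inhibition of tissue-nonspecific alkaline phosphatase at 20 µM in the single-dose screen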
p97 inh conf = human p97 ATPase inhibition, confirmation; AID 1517; inhibition, % at 8 µM; recombinant p97 ATPase, Kinase-Glo ATP luminescence; 760 tested, 44% active; shares compounds with p97 inhibitor;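 active = percent inhibition of p97 ATPase above a set limit, the primary screen's mean plus 3 SD, cut at about 15% in these data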
Numbers stand for hits; 0 = inactive; - = no result shown. In the library only some 0.79% were active in any assay of this set; here they are far more common.

SMILES | G6PDH CS | Redox H2O2 prof | p97 inhibitor | TNAP act hiacc | TNAP inh no acc | TNAP inh hiacc | p97 inh conf
O=C(O[C@@H]1OC2COC(=O)c3cc(O)c(O)c(O)c3-c3c(cc(O)c(O)c3O)C(=O)O[C@@H]([C@H]1O)[C@@H]2O)c1cc(O)c(O)c(O)c1 | 0 | 0 | 38.3 | 0 | 0 | 0 | 60.4
CCOC(=O)c1c(NC(=O)c2c(Br)cnn2C)c(C#N)nn1-c1ccccc1 | 0 | 0 | 0 | 0 | 0 | 0 | -
Cn1c(=O)c2c(ncn2CC(=O)N/N=C/c2ccc(Br)s2)n(C)c1=O | 0 | 0 | 0 | 0 | 0 | 0 | -
COc1cc2[nH]c(Cl)c([N+](=O)[O-])c2cc1OC | - | - | 17.0 | - | - | - | 0
Cc1[nH][nH]c(=O)c1C(c1c(C)[nH][nH]c1=O)c1cn(Cc2ccc(Cl)c(Cl)c2)c2ccccc12 | 0 | 0 | 42 | 0 | 0 | 0 | 0
O=C(CSc1nc2ccccc2s1)Nc1cc(S(=O)(=O)N2CCOCC2)ccc1O | 0 | 0 | 16.9 | 0 | 0 | 0 | 0
COc1ccc(-c2nc3c4ccccc4ccn3c2C=O)cc1 | 0 | 0 | 15.3 | 0 | 0 | 0 | 0
CC1CCc2nc(N)c(C#N)c(-c3cccnc3)c2C1 (stereo not drawn) | 0 | 0 | 26 | 0 | 0 | 0 | 0
O=C(O)c1cccc(N/N=C/C2=C(Cl)c3cc(Cl)ccc3SC2)c1 | 0 | 0 | 0 | 0 | 0 | 0 | -
c1ccc(Sc2ncccn2)nc1 | - | - | 0 | - | - | - | -
CSc1nc(N(CCO)CCO)c2sc3nc(-c4ccco4)c4c(c3c2n1)CCC4 | 0 | 0 | 19.6 | 0 | 0 | 0 | 0
O=C(Cc1ccc(Cl)cc1)Nc1ccc(NC(=O)c2cccs2)cc1 | 0 | 0 | 15.4 | 0 | 0 | 0 | 0
Cc1cc(OC(=O)c2ccc(S(=O)(=O)N(C)C)cc2)c([N+](=O)[O-])c(=O)[nH]1 | 0 | 0 | 16 | 0 | 0 | 0 | 0
NC(=O)c1ccccc1NC(=O)Nc1cccc(Cl)c1Cl | 0 | 0 | 0 | 0 | 0 | 0 | -
C=CC[n+]1c(-c2ccc(C)cc2)csc1Nc1ccc(NC(C)=O)cc1 | 0 | 0 | 0 | 0 | 0 | 0 | -
Cc1cccc(Nc2cc(C)c3c(O)cccc3n2)c1C | 0 | 0 | 23.4 | 0 | 0 | 0 | 15.7
COC(=O)c1cc([N+](=O)[O-])c(-n2ccnc2)c([N+](=O)[O-])c1 | 0 | 0 | 0 | 0 | 0 | 0 | -
Cc1ccc(S(=O)(=O)c2c(N)n(-c3ccccc3)c3nc4ccccc4nc23)cc1 | 0 | 0 | 0 | 0 | 0 | 0 | -
O=C(O)Cc1c[nH]c2cccc(O)c12 | 0 | 0 | 17.1 | 0 | 0 | 0 | 18.6
COc1ccc(/C=C2\CC/C(=C\c3ccc(OC)c(OC)c3)C2=O)cc1OC | 0 | 0 | 0 | 0 | 0 | 0 | -
C#CCOCCOCCOCCNc1nc(N2CCN(C(=O)[C@H](Cc3cc4ccccc4[nH]3)n3cc(C(N)CC(C)C)nn3)CC2)nc(N2CCN(C(=O)[C@H](CCC(=O)O)n3cc(C(N)[C@H](C)CC)nn3)CC2)n1 (stereo partly drawn) | 0 | 0 | 0 | 0 | 0 | 0 | -
O=S(=O)(NCCC1=CCCCC1)c1cccc(S(=O)(=O)N2CCOCC2)c1 | 0 | 0 | 0 | 0 | 0 | 0 | -
Cc1cccc(OCCCC(=O)Nc2ccc(S(N)(=O)=O)cc2)c1 | 0 | 0 | 16.9 | 0 | 0 | 0 | 0
N#CC1=C(N)Oc2n[nH]c(-c3cccs3)c2C1C1CCCCC1 (stereo not drawn) | 0 | 0 | 0 | 0 | 0 | 0 | -
CC(=O)N(CN1C(=O)c2ccccc2C1=O)c1cccc(C)c1 | 0 | 0 | 0 | 0 | 0 | 0 | -
SMILES | G6PDH CS | Redox H2O2 prof | p97 inhibitor | TNAP act hiacc | TNAP inh no acc | TNAP inh hiacc | p97 inh conf
C=CC[n+]1c(-c2ccc(OC)cc2)csc1NNC(=O)Nc1ccccc1 | 0 | 0 | 17.3 | 0 | 0 | 0 | 0
CSc1nc(-c2ccccc2)nn1S(=O)(=O)c1ccc(Cl)cc1 | 0 | 0 | 0 | 0 | 0 | 0 | -
CC(=O)Nc1c(S(=O)(=O)c2ccccc2)c2nc3ccccc3nc2n1Cc1ccccc1 | 0 | 0 | 0 | 0 | 0 | 0 | -
C#CCOCCOCCOCCNc1nc(N2CCN(C(=O)[C@H](Cc3cc4ccccc4[nH]3)n3cc([C@@H](N)C(C)CC)nn3)CC2)nc(N2CCN(C(=O)[C@H](Cc3cc4ccccc4[nH]3)n3cc([C@@H](N)Cc4ccc(O)cc4)nn3)CC2)n1 (stereo partly drawn) | 0 | 0 | 17 | 0 | 0 | 0 | 26
CC(=O)c1c(C)[nH]c(C(=O)OCc2ccccc2F)c1C | 0 | 0 | 0 | 0 | 0 | 0 | -
O=C(O)c1ccc(NS(=O)(=O)c2ccc3c(c2)C2C=CCC2C(c2ccccc2F)N3)cc1 (stereo not drawn) | 0 | 0 | 32.1 | 0 | 0 | 0 | 37.3
CNC(=O)c1nnsc1S(=O)(=O)c1ccc(Cl)cc1 | 0 | 0 | 0 | 0 | 0 | 0 | -
